Assay results as given in ChEMBL document CHEMBL1134313, “Synthesis and biological evaluation of myoseverin derivatives: microtubule assembly inhibitors” (J Med Chem, 2001).

What was measured:
U-937 [1] = experiment: Growth inhibition of human U937 cells; assay type: functional
How it was run: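 Proliferating U937 human leukemic cells were exposed to the compounds. Potency is reported as GI50, the concentration giving 50% growth inhibition. Toxicity was checked separately at up to 100 µM, as LC50.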

Tubulin = Tubulin (Bos taurus, UniProt Q6B856+Q862L2+Q862F3); experiment: Inhibition of tubulin polymerization using bovine brain tubulin; assay type: functional
U-937 [2] = experiment: Toxicity towards human U937 cells.; assay type: cell-based

## COc1ccc(CNc2nc(NCc3ccc(OC)cc3)c3ncn(C4CCCC4)c3n2)cc1
U-937 [1]
  GI50: 2 µM
Tubulin
  IC50: 3 µM

## COc1ccc(CNc2nc(NCc3ccc(OC)cc3)c3ncn(C4CCOC4)c3n2)cc1 (stereo unspecified)
U-937 [1]
  GI50: 4 µM
Tubulin
  IC50: 5 µM

## COc1ccc(CNc2nc(NCc3ccc(OC)cc3)c3ncn(C4CCC4)c3n2)cc1
U-937 [1]
  GI50: 5 µM
Tubulin
  IC50: 5 µM

## COc1ccc(CNc2nc(NCc3ccc(OC)cc3)c3ncn(C4CCNCC4)c3n2)cc1
U-937 [2]
  LC50: 40 µM
U-937 [1]
  GI50: 6 µM
Tubulin
  IC50: 5 µM

## COc1ccc(CNc2nc(NCc3ccc(OC)cc3)c3ncn(C)c3n2)cc1
U-937 [1]
  GI50: 12 µM
Tubulin
  IC50: 25 µM

## CCn1cnc2c(NCc3ccc(OC)cc3)nc(NCc3ccc(OC)cc3)nc21
U-937 [1]
  GI50: 6 µM
Tubulin
  IC50: 25 µM

## COc1ccc(CNc2nc(NCc3ccc(OC)cc3)c3ncn(C4CCCCC4)c3n2)cc1
U-937 [1]
  GI50: 0.2 µM
Tubulin
  IC50: 2 µM

## COc1ccc(CNc2nc(NCc3ccc(OC)cc3)c3ncn(C4CCC(O)CC4)c3n2)cc1 (stereo unspecified)
U-937 [1]
  GI50: 2 µM
Tubulin
  IC50: 3 µM

## COc1ccc(CNc2nc(NCc3ccc(OC)cc3)c3[nH]cnc3n2)cc1
U-937 [1]
  GI50: 18 µM
Tubulin
  IC50: 50 µM

## COc1ccc(CNc2nc(NCc3ccc(OC)cc3)c3ncn(C(C)C)c3n2)cc1 [MYOSEVERIN]
U-937 [1]
  GI50: 4 µM
Tubulin
  IC50: 8 µM
